# Experimental data reported in ChEMBL document CHEMBL1141423, “Antimicrobial ambiguines from the cyanobacterium Fischerella sp. collected in Israel” (2007).
# Experiments:
# Format in all cases: functional
# Saccharomyces cerevisiae = test: Antifungal activity against Saccharomyces cerevisiae
# In short: (§1)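 Yeasts were tested in YPD broth, with amphotericin B as the reference antifungal.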
# Escherichia coli = test: Antibacterial activity against Escherichia coli ESS K12
# In short: (§2)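 Broth-based antibacterial test run in LB broth, with puramycin as the reference agent.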
# Bacillus subtilis = test: Antibacterial activity against Bacillus subtilis; in short: as §2
# Candida albicans = test: Antifungal activity against Candida albicans ATCC 90028; in short: as §1
# [1] = Antibacterial activity against Staphylococcus albus; in short: as §2
smiles,measurement,setting,value
[C-]#[N+][C@@H]1[C@@H]2c3c(C(C)(C)C=C)[nH]c4cccc(c34)C(C)(C)[C@H]2CC[C@]1(C)C=C,MIC,Saccharomyces cerevisiae,5 µg/mL
same,MIC,Escherichia coli,10 µg/mL
same,MIC,Bacillus subtilis,1.25 µg/mL
same,MIC,Candida albicans,6.25 µg/mL
same,MIC,[1],0.625 µg/mL
C=C[C@@]1(C)CC[C@@H]2C(C)(C)c3cccc4[nH]c5c(c34)[C@@]2(O)[C@]1(C#N)[C@H]1O[C@H]1C5(C)C [AMBIGUINE I ISONITRILE],MIC,Saccharomyces cerevisiae,0.312 µg/mL
same,MIC,Escherichia coli,2.5 µg/mL
same,MIC,Bacillus subtilis,0.312 µg/mL
same,MIC,Candida albicans,0.39 µg/mL
same,MIC,[1],0.078 µg/mL
C[C@@H]1[C@H](O)[C@@H](C)/C=C/C=C/C=C/C=C/C=C/C=C/C=C/[C@H](O[C@@H]2O[C@H](C)[C@@H](O)[C@H](N)[C@@H]2O)C[C@@H]2O[C@](O)(C[C@@H](O)C[C@@H](O)[C@H](O)CC[C@@H](O)C[C@@H](O)CC(=O)O[C@H]1C)C[C@H](O)[C@H]2C(=O)O [AMPHOTERICIN B],MIC,Candida albicans,1.56 µg/mL
COc1ccc(C[C@H](N)C(=O)N[C@H]2[C@@H](O)[C@H](n3cnc4c(N(C)C)ncnc43)O[C@@H]2CO)cc1 [PUROMYCIN],MIC,Saccharomyces cerevisiae,0.312 µg/mL
CN[C@@H]1[C@H](O[C@H]2[C@H](O[C@H]3[C@H](O)[C@@H](O)[C@H](N=C(N)N)[C@@H](O)[C@@H]3N=C(N)N)O[C@@H](C)[C@]2(O)C=O)O[C@@H](CO)[C@H](O)[C@H]1O [STREPTOMYCIN],MIC,Escherichia coli,0.312 µg/mL
same,MIC,Bacillus subtilis,2.5 µg/mL
same,MIC,[1],0.156 µg/mL
